Test results from the M2OR odorant receptor database.

What was measured:
Conditions in all cases: stereoisomer not certain
OR3A3 T48I L132F = tested on: T1, OR3A3 T48I L132F
T1 sequence (whole entry): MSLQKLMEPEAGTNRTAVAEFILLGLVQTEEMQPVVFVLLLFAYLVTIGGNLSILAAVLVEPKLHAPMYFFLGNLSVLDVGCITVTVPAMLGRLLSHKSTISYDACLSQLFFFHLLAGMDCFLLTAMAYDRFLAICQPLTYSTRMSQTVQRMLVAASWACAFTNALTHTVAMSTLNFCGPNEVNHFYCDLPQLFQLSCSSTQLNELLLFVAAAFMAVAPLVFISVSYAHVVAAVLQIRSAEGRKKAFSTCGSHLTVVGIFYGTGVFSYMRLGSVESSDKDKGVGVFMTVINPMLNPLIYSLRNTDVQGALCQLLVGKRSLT
Outline: (§1)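 Whether a receptor–molecule pair is responsive (active) rests on the original authors' judgment that its measured signal was statistically different from baseline. Pairs without that judgment are non-responsive (inactive). Sources used varied assay methods, commonly transient luciferase assays in mammalian cell lines.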

OR4A15 (Homo sapiens) = OR4A15 (Homo sapiens) (UniProt Q8NGL6)
Chain of OR4A15 (Homo sapiens) (Q8NGL6 whole entry): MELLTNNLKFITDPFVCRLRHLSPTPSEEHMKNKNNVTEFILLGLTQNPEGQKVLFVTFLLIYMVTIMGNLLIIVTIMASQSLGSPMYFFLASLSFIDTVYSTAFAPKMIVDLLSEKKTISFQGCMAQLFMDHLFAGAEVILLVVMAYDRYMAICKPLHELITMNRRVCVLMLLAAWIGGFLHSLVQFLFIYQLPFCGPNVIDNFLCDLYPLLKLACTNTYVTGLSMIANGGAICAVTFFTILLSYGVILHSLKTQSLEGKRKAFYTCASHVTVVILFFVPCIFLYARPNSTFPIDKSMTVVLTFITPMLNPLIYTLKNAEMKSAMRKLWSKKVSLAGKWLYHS
Outline: as §1

OR4A16 (Homo sapiens) = target: T2, OR4A16 (Homo sapiens) (UniProt Q8NH70)
T2 sequence (whole entry): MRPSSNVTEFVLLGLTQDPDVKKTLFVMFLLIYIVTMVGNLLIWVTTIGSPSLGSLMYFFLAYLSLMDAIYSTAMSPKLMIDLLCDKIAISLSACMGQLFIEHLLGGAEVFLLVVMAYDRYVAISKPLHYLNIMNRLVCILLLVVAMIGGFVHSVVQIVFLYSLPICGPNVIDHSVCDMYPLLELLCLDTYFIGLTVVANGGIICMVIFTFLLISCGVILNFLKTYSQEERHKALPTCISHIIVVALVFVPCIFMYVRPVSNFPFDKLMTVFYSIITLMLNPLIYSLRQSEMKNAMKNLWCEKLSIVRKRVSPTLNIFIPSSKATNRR
Outline: as §1

OR4A47 (Homo sapiens) = target: T3, OR4A47 (Homo sapiens) (UniProt Q6IF82)
T3 sequence (whole entry): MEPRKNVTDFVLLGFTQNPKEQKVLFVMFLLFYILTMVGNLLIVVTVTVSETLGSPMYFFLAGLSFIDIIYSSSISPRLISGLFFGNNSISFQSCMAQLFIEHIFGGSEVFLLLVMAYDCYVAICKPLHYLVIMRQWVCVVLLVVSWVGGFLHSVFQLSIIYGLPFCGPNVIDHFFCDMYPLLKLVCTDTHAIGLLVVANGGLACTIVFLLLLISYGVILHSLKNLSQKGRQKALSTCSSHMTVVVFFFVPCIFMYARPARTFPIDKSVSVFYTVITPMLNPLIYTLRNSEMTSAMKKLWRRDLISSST
Outline: as §1

OR4A5 (Homo sapiens) = target: T4, OR4A5 (Homo sapiens) (UniProt Q8NH83)
T4 sequence (whole entry): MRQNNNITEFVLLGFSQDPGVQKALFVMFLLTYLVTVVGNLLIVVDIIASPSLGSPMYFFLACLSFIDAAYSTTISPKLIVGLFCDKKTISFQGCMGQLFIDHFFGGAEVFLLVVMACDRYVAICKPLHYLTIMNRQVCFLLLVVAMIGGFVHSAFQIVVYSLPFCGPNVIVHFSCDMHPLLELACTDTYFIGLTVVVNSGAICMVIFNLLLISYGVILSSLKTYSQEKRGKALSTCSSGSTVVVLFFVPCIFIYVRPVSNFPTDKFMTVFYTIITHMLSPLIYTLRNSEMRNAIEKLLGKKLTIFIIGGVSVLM
Outline: as §1

OR4B1 (Homo sapiens) = target: T5, OR4B1 (Homo sapiens) (UniProt Q8NGF8)
T5 sequence (whole entry): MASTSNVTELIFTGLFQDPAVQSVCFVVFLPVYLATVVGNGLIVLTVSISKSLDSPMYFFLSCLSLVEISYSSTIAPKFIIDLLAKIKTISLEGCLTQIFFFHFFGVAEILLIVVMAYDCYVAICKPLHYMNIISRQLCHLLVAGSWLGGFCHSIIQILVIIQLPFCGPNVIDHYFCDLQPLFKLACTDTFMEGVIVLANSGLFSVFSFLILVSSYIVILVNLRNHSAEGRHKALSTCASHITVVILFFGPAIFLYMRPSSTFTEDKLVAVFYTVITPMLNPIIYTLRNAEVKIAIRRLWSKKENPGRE
Outline: as §1

OR4C11 (Homo sapiens) = target: T6, OR4C11 (Homo sapiens) (UniProt Q6IEV9)
T6 sequence (whole entry): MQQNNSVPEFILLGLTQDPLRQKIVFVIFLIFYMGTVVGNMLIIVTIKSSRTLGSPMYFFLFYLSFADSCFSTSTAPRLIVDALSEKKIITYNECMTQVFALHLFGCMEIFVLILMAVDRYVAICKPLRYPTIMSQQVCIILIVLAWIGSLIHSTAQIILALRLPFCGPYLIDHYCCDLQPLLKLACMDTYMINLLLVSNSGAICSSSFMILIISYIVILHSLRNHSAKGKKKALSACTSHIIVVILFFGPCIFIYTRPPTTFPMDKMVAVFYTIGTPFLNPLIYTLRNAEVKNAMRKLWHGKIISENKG
Outline: as §1

OR4C12 (Homo sapiens) = OR4C12 (Homo sapiens) (UniProt Q96R67)
Chain of OR4C12 (Homo sapiens) (Q96R67 whole entry): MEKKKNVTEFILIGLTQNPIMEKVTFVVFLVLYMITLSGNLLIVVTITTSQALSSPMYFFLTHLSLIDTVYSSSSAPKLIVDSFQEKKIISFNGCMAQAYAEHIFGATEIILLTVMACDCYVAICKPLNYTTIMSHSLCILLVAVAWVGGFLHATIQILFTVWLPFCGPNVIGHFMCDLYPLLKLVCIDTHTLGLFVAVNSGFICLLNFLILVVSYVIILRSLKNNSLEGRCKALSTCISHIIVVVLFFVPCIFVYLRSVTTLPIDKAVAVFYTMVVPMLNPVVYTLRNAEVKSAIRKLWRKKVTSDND
Outline: as §1

OR4A8 (Homo sapiens) = OR4A8 (Homo sapiens) (UniProt P0C604)
Chain of OR4A8 (Homo sapiens) (P0C604 whole entry): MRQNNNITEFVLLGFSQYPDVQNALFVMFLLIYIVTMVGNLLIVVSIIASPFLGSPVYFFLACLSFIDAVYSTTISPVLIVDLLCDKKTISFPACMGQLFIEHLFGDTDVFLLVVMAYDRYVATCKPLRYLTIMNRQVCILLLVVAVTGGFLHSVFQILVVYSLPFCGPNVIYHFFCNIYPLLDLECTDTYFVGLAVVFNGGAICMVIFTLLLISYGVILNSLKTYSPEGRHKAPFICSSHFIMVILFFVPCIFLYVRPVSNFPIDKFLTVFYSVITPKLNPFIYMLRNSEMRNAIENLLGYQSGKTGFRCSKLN
Outline: as §1

OR3A4P (Homo sapiens) = target: T7, OR3A4P (Homo sapiens) (UniProt P47883)
T7 sequence (whole entry): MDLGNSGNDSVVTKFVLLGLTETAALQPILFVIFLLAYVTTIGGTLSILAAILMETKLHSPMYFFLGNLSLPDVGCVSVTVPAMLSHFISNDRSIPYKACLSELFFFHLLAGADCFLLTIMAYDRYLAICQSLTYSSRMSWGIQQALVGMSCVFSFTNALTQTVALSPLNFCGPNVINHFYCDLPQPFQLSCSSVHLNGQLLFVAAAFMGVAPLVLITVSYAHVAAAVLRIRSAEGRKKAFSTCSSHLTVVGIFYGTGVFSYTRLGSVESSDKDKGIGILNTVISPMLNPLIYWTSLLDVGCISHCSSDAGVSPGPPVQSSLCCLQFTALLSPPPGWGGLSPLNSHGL
Outline: as §1

Row | Structure (SMILES) | odorant receptor agonist call (OR3A3 T48I L132F) | odorant receptor agonist call (OR4A15 (Homo sapiens)) | odorant receptor agonist call (OR4A16 (Homo sapiens)) | odorant receptor agonist call (OR4A47 (Homo sapiens)) | odorant receptor agonist call (OR4A5 (Homo sapiens)) | odorant receptor agonist call (OR4B1 (Homo sapiens)) | odorant receptor agonist call (OR4C11 (Homo sapiens)) | odorant receptor agonist call (OR4C12 (Homo sapiens)) | odorant receptor agonist call (OR4A8 (Homo sapiens)) | odorant receptor agonist call (OR3A4P (Homo sapiens))
1 | CC1=NC(C)C(C)S1 (stereo not given) | inactive | inactive | inactive | inactive | inactive | inactive | inactive | inactive | – | –
2 | CC(=O)c1c(C)c([N+](=O)[O-])c(C(C)(C)C)c([N+](=O)[O-])c1C | – | inactive | inactive | inactive | inactive | inactive | inactive | inactive | inactive | –
3 | CCCCCC(S)C(C)CO (stereo not given) | – | inactive | active | inactive | inactive | inactive | inactive | inactive | – | inactive
4 | CC1CCCCCCCCCCCCC(=O)C1 (stereo not given) | – | inactive | inactive | inactive | inactive | inactive | inactive | inactive | inactive | –
5 | CC1=C(O)C(=O)C(C)O1 (stereo not given) | inactive | inactive | inactive | inactive | inactive | inactive | inactive | inactive | – | –
6 | CCC1OC(C)=C(O)C1=O (stereo not given) | inactive | inactive | inactive | inactive | inactive | inactive | inactive | inactive | – | –
7 | CCCCCC(=O)C(C)C(C)=O (stereo not given) | – | inactive | inactive | inactive | inactive | inactive | inactive | inactive | – | inactive
8 | CCCC(S)CCOC(C)=O (stereo not given) | inactive | inactive | inactive | inactive | inactive | inactive | inactive | inactive | – | –
9 | CCC1OC(=O)C(O)=C1C (stereo not given) | inactive | inactive | inactive | inactive | inactive | inactive | inactive | inactive | – | –
10 | CC1=C(O)C(=O)OC1C (stereo not given) | inactive | inactive | inactive | inactive | inactive | inactive | inactive | inactive | – | –
11 | CC(CO)CS (stereo not given) | – | inactive | inactive | inactive | inactive | inactive | inactive | inactive | – | inactive
12 | CCCCCCC=CCCC=O | inactive | inactive | inactive | inactive | inactive | inactive | inactive | inactive | – | –
13 | Cc1cnc(C)c(C)n1 | inactive | inactive | inactive | inactive | inactive | inactive | inactive | inactive | – | –
14 | CCCCC(S)C(C)CO (stereo not given) | – | inactive | inactive | inactive | inactive | inactive | inactive | inactive | – | inactive
15 | CCC(S)C(C)CO (stereo not given) | – | inactive | inactive | inactive | inactive | inactive | inactive | inactive | – | inactive
